Data on three compounds can be found in ChEMBL document CHEMBL1147082 (Proc Natl Acad Sci U S A, 2007).

The test system of data set [1] is Mus musculus. The experiment in a line: Toxicity in Swiss-Webster mouse assessed as decrease in bone formation at 3 mg/kg after 28 days. Format: organism-based. Also on record: dose 3 mg/kg. As to conditions: in vivo, 672 h. The essentials:
(§1)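 Male Swiss–Webster mice, three months old, singly housed on standard chow, dosed orally for 28 days (vehicle; 3, 10, 30 mg/kg). Alizarin red 30 mg/kg s.c. at baseline DXA and calcein 15 mg/kg s.c. at final DXA for labeling. Tibial cortical histomorphometry under epifluorescence. Periosteal BFR = double-labeled surface × MAR/periosteal perimeter.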

Data set [2] concerns Mus musculus. Description: Toxicity in Swiss-Webster mouse assessed as decrease in bone formation at 10 mg/kg after 28 days. Format: organism-based. On the set-up: dose 10 mg/kg. As to conditions: in vivo, 672 h. The essentials:
as §1

Data set [3] deals with Mus musculus. The experiment in a line: Toxicity in Swiss-Webster mouse assessed as decrease in bone formation at 30 mg/kg after 28 days. It is filed as organism-based. On the set-up: dose 30 mg/kg. The note with it: in vivo, 672 h. The method in brief: as §1
The target of data set [4] is T1, Glucocorticoid receptor (Rattus norvegicus) (UniProt P06536).
T1 sequence (whole entry): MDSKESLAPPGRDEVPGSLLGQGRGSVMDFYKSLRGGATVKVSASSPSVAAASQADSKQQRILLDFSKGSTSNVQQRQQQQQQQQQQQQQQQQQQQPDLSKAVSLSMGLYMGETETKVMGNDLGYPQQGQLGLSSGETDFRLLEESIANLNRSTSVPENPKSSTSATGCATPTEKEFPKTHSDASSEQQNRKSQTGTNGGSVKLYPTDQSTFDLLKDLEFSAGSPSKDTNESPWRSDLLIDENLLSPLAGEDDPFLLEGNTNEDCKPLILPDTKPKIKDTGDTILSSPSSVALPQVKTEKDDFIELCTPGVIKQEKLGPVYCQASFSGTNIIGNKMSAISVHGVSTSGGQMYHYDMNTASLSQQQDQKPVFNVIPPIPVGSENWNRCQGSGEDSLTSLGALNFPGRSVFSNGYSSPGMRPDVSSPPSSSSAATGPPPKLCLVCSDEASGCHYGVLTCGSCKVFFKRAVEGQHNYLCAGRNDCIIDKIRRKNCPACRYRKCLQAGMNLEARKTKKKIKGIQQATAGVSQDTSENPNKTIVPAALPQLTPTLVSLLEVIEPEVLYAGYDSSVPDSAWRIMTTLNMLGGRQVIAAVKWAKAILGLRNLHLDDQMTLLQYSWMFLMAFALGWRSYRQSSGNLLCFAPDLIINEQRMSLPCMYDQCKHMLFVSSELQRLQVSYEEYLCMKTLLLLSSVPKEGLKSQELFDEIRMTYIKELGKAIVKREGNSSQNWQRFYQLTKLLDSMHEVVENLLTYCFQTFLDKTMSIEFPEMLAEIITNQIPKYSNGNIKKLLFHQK
The experiment in a line: Activity at endogenous glucocorticoid receptor in rat H42E liver cells assessed as increase in transcriptional activation of phosphoenol pyruvate carboxykinase at 0.01 uM after 24 hrs by RT-PCR. Format: cell-based. The essentials: (§2)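 H4IIE rat liver cells (endogenous GR) kept in 10% FBS, seeded overnight at 3.5 × 10^5 cells/well, then given vehicle or compound in 10% dextran/charcoal-treated FBS for 24 h. RNA extracted, first-strand cDNA made, real-time PCR run (40 cycles). Target signal divided by 36B4 control gene. Triplicate biological samples and triplicate assays per dose; one-way ANOVA with Dunnett's method.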

Data set [5] concerns the target T1, Glucocorticoid receptor (Rattus norvegicus). Description: Activity at endogenous glucocorticoid receptor in rat H42E liver cells assessed as increase in transcriptional activation of pyruvate dehydrogenase kinase at 0.1 uM after 24 hrs by RT-PCR. It is filed as cell-based. The method in brief: as §2
Data set [6] deals with Mus musculus. The experiment in a line: Inhibition of collagen-induced arthritis in DBA/1 mouse at less than 3 mg/kg, po after 15 days. It is filed as functional, organism-based. Also on record: dose 3 mg/kg. The essentials: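 Female DBA/1 mice, 6–8 weeks old, acclimatized 10 days. Bovine type II collagen (stored at 4 mg/ml in 0.01 M acetic acid) with complete Freund's adjuvant given intradermally at tail base on days 1 and 7. Daily oral gavage days 17–31 (15 days). Limbs scored 0–4 for clinical arthritis signs; 10 mice/group. One-way ANOVA with Fisher's LSD, P < 0.05.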

Data set [7] relates to Mus musculus. Description: Toxicity in Swiss-Webster mouse assessed as increase in body fat at 10 mg/kg after 28 days. The note with it: in vivo, 672 h. Also on record: dose 10 mg/kg. It is filed as organism-based. The essentials: (§3)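 Male Swiss–Webster mice, three months old, singly housed, 12-h light cycle, chow ad libitum. Oral treatment for 28 days with vehicle or 3, 10, 30 mg/kg. Percentage body fat measured by DEXA, compared against vehicle controls.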

Data set [8] relates to Mus musculus. Description: Toxicity in Swiss-Webster mouse assessed as increase in body fat at 30 mg/kg after 28 days. Format: organism-based. Also on record: dose 30 mg/kg. The note with it: in vivo, 672 h. The essentials:
as §3

Data set [9] deals with T2, Glucocorticoid receptor (Homo sapiens) (UniProt P04150).
T2 sequence (whole entry): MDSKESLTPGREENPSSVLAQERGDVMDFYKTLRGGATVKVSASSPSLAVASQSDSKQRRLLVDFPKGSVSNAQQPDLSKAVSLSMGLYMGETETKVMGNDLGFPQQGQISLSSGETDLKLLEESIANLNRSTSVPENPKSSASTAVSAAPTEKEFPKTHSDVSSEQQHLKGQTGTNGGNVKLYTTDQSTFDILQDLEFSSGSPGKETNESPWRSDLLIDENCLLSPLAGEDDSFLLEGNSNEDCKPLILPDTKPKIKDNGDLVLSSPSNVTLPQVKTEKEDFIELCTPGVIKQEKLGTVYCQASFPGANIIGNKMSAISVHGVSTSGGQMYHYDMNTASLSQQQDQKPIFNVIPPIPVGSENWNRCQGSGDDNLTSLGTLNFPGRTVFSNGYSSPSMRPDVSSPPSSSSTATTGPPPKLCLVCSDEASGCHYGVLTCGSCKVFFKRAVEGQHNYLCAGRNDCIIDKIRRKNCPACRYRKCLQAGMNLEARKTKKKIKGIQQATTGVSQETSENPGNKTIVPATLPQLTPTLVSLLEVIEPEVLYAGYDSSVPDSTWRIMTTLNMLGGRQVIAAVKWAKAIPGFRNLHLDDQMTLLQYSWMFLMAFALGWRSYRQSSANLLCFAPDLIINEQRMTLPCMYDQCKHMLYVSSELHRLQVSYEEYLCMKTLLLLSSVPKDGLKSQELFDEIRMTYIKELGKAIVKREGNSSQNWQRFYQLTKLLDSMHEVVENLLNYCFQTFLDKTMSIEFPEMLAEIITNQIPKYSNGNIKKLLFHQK
The note with it: CV-1.

For data set [10], the species on record is Mus musculus. The experiment in a line: Toxicity in Swiss-Webster mouse assessed as increase in body fat after 28 days relative to control. Format: organism-based. As to conditions: in vivo, 672 h. The essentials: as §3
In another data set the target is T3, Progesterone receptor (Homo sapiens, UniProt P06401).
T3 sequence (P06401 whole entry): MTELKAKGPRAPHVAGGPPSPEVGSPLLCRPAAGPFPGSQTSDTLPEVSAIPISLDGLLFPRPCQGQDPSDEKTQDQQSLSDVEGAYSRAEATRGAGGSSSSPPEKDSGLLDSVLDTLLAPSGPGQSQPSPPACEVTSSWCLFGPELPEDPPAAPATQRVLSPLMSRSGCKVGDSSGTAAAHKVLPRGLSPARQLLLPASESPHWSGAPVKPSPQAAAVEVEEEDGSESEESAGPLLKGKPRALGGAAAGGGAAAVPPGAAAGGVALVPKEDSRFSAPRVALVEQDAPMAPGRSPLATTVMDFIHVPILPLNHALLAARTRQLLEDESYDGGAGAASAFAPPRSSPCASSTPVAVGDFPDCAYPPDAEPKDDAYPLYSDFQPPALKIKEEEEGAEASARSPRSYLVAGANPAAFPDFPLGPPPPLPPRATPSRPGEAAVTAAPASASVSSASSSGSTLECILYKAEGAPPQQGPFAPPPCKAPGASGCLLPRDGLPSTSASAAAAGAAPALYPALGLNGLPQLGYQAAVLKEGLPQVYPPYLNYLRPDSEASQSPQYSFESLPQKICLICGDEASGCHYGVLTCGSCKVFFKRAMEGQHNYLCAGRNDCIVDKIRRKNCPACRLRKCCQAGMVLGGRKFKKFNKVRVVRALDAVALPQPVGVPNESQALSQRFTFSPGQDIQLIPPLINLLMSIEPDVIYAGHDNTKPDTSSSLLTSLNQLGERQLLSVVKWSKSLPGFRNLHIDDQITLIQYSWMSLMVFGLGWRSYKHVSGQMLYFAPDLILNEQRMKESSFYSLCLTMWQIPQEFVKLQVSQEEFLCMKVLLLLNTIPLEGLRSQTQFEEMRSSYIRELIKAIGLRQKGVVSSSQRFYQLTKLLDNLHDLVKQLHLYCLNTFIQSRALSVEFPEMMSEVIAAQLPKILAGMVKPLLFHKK
Description: Binding affinity to human recombinant progesterone-A receptor expressed in SF9 cells. The essentials: (§4)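 Receptor source: extracts of SF-9 insect cells infected with recombinant baculovirus expressing the indicated receptor. Affinity was measured in a labeled-hormone binding assay.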

In another data set the target is T4, Androgen receptor (Homo sapiens, UniProt P10275).
T4 sequence (P10275 whole entry): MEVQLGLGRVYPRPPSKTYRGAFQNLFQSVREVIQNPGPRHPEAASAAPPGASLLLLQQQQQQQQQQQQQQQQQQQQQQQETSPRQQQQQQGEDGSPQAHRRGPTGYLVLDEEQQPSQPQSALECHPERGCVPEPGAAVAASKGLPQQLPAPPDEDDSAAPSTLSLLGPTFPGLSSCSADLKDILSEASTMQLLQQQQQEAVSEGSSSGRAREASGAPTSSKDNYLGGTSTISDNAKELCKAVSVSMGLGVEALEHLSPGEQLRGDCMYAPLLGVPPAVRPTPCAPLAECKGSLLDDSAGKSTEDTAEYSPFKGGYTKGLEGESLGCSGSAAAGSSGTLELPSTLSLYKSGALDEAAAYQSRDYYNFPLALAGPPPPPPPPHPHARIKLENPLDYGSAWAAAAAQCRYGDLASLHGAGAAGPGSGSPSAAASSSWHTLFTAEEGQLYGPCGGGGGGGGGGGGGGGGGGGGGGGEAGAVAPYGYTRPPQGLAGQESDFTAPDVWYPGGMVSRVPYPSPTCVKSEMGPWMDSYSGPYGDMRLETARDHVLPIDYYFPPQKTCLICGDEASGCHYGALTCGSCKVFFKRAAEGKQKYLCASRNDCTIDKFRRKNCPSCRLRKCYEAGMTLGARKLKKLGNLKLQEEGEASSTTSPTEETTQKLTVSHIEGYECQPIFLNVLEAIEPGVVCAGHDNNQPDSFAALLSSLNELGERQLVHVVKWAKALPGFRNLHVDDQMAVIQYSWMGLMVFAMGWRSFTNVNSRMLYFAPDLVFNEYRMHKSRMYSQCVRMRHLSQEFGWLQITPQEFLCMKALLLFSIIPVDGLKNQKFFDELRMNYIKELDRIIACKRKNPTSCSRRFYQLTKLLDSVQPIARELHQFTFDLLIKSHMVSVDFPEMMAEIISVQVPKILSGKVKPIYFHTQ
Description: Binding affinity to human recombinant androgen receptor expressed in SF9 cells. The essentials: as §4

pKi: −log10 of the molar value. Activity calls are given as the source filed them. No cut-off for these calls is given here.

In the case of `C[C@]12C=CC(=O)C=C1CC[C@@H]1[C@@H]2[C@@H](O)C[C@@]2(C)[C@H]1CC[C@]2(O)C(=O)CO` [PREDNISOLONE], the Activity result in the data set with Mus musculus [1], with Mus musculus [2], in the data set on Mus musculus [3], with Mus musculus [7] and in the data set with Mus musculus [8] was “Toxic” in each case. In addition, the outcome (in [4]; in data set [5]; in the data set on Mus musculus [6]) was Active. The compound further displayed an ED50 in [9] of 4 nM.
The pKi is the Ki on a negative log10 scale, so that one unit is a factor of ten. On to `COc1c(O)ccc2c1-c1ccc3c(c1/C(=C/c1cccc(C)c1F)O2)C(C)=CC(C)(C)N3`, for which the Activity entry in the data set filed under Mus musculus [10] and with Mus musculus [3] was “Toxic” in each case. Further, the pKi on Progesterone receptor was 6.06; on Androgen receptor it was 6.04. The outcome with Mus musculus [6] was Active.
`C[C@@H]1C[C@H]2[C@@H]3CCC4=CC(=O)C=C[C@]4(C)[C@@]3(F)[C@@H](O)C[C@]2(C)[C@@]1(O)C(=O)CO` returned an ED50 in data set [9] of 0.1 nM.
